Reference: ChEMBL document CHEMBL1126908, “Synthesis and evaluation of new 6-amino-substituted benzo[c]phenanthridine derivatives” (J Med Chem, 1993)
Values after ≈ are worked out from the molar mass of the structure shown.

What was measured:
[1] = test system: P388 leukemia cells (Mus musculus); experiment: Cytotoxicity was measured on cultured murine leukemia cells (P388)
[2] = target: DNA topoisomerase 2-beta (Homo sapiens) (UniProt Q02880); experiment: Inhibition of topoisomerase II; conditions: Bos taurus
In short: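 Topoisomerase I or II purified from calf thymus, tested in a DNA cleavage assay. Read-out is the minimal inhibitory concentration (μM), meaning the lowest concentration that gives detectable stimulation of DNA cleavage.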

[3] = Cytotoxicity was measured on human mammary adenocarcinoma cells(Calc 18); assay type: functional, cell-based
In short: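 Human mammary adenocarcinoma Calc 18 cells exposed to various drug concentrations for 96 h at 37 °C. Viability read by neutral red staining. IC50 is the concentration giving 50% growth inhibition.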

L1210 = experiment: Cytotoxicity against murine lymphoblastic leukemia cells (L1210).; assay type: functional, cell-based; conditions: Mus musculus
In short: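 Murine L1210 cells grown in Dulbecco's MEM with 10% fetal calf serum at 37 °C, 5% CO2. Cells seeded, then after 24 h compounds added in duplicate at various concentrations and incubated 24 h. Cells counted by Coulter counter. IC50 taken as the dose giving 50% growth inhibition, extrapolated from regression curves of non-toxic experimental points.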

[4] = The ratio of the mean survival time of treated animals on the mean survival time of controls multiplied by 100.It is measured at dose of 20 mg/kg; T/C value; assay type: functional
In short: (§1)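 Female BDF1 mice inoculated IP with 10⁶ P388 leukemia cells on day 0, with 10 controls and 6 mice per test group. Compounds given IP as 0.2-mL PBS solutions on days 1, 3 and 7. T/C = mean survival time of treated mice / mean survival time of controls × 100.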

[5] = The ratio of the mean survival time of treated animals on the mean survival time of controls multiplied by 100.It is measured at dose of 10 mg/kg; T/C value; assay type: functional
In short: as §1

[6] = The ratio of the mean survival time of treated animals on the mean survival time of controls multiplied by 100.It is measured at dose of 5 mg/kg; T/C value; assay type: functional
In short: as §1

[7] = The ratio of the mean survival time of treated animals on the mean survival time of controls multiplied by 100.It is measured at dose of 100 mg/kg; T/C value; assay type: functional
In short: as §1

P388 [8] = experiment: (§2) Cytotoxicity was measured on murine leukemia p388 CPT 0.3; assay type: functional; conditions: Mus musculus
In short: (§3)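 Cells (P388, or camptothecin-resistant P388 CPT0.3) incubated 96 h at 37 °C with various drug concentrations. Viability read by neutral red staining. IC50 taken as the concentration giving 50% growth inhibition.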

P388 [9] = experiment: (§4) Cytotoxicity was measured on murine leukemia p388; assay type: functional; conditions: Mus musculus
In short: as §3

P388 [10] = experiment: as §4; assay type: functional, cell-based; conditions: Mus musculus
In short: as §3

P388 [11] = experiment: as §2; assay type: functional, cell-based; conditions: Mus musculus
In short: as §3

[12] = The ratio of the mean survival time of treated animals on the mean survival time of controls multiplied by 100.It is measured at dose of 40 mg/kg; T/C value; assay type: functional
In short: as §1

Sequence of DNA topoisomerase 2-beta (Homo sapiens) (Q02880 whole entry): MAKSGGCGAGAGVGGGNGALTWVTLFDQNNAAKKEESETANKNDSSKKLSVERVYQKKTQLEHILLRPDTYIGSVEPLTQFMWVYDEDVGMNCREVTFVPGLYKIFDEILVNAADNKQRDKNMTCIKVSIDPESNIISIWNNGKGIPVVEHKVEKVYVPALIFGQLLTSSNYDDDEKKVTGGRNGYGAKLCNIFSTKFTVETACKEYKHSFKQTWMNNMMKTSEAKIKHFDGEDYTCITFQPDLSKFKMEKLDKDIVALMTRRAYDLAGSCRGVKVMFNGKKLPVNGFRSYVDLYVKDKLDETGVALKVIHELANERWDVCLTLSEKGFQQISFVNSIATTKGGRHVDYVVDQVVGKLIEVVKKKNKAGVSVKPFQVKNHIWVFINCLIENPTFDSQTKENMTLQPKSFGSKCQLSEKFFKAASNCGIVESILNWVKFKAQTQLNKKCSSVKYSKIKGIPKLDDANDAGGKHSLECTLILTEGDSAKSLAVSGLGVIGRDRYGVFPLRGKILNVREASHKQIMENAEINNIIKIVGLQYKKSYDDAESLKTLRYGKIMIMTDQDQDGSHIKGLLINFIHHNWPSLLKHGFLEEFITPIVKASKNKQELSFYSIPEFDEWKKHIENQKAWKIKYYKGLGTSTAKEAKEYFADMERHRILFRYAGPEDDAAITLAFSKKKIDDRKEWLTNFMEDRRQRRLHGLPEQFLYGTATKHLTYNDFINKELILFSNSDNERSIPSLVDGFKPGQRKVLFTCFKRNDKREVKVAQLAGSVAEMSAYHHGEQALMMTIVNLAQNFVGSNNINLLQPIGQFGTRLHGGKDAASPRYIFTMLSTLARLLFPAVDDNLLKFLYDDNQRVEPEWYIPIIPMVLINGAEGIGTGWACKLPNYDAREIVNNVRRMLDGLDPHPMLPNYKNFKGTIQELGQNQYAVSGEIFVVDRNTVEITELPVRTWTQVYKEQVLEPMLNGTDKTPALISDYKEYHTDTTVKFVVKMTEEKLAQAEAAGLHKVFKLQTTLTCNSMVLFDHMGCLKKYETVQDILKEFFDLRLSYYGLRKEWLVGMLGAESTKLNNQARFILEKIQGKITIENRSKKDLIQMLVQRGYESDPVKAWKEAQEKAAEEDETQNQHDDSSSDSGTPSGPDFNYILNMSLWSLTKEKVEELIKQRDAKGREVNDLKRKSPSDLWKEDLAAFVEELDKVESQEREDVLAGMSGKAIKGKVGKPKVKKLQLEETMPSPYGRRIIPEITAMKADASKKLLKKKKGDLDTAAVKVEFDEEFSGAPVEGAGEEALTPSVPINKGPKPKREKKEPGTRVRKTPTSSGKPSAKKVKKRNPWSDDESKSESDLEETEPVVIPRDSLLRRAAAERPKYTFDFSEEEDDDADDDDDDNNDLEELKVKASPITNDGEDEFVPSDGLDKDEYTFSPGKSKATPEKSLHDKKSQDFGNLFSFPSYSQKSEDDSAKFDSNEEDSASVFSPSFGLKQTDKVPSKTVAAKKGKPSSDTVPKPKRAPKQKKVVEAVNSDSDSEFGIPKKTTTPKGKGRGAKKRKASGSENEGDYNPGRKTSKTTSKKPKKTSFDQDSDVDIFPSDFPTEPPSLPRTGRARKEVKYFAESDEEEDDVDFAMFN

Question: Which results are given for `CC[C@@]1(O)C(=O)OCc2c1cc1n(c2=O)Cc2cc3ccccc3nc2-1` [CAMPTOTHECIN]?
Answer: IC50 [1]: 15 nM; MIC [2]: > 100 µM

Question: For `COc1ccc2c(c1)c(NCCN(C)C)nc1c3ccc(O)cc3ccc21`, which MIC [2] is on record?
Answer: The MIC was 10 µM (≈ 3.61 µg/mL).

Question: What about the IC50 [3] of the same molecule?
Answer: Its IC50 is 1500 nM.

Question: Which IC50 (L1210) does the source give for `COc1ccc2ccc3c4ccccc4c(NCCN(C)C)nc3c2c1` here?
Answer: The IC50 was 2500 nM.

Question: Which IC50 (L1210) does the source give for `CN(C)CCCNc1nc2c3ccc(O)cc3ccc2c2ccc(O)cc12` here?
Answer: Its IC50 is 4500 nM.

Question: What about the MIC [2] of the same molecule?
Answer: Its MIC is 10 µM (≈ 3.61 µg/mL).

Question: And the IC50 [3]?
Answer: Its IC50 is over 10000 nM.

Question: For `CN(C)CCCNc1nc2c3ccc(O)cc3ccc2c2ccccc12`, which IC50 (L1210) is on record?
Answer: The IC50 was 2600 nM.

Question: What about the MIC [2] of the same molecule?
Answer: Its MIC is over 10 µM.

Question: And the IC50 [3]?
Answer: Its IC50 is 3000 nM.

Question: Which IC50 (L1210) does the source give for `COc1ccc2c(ccc3c4ccccc4c(NCCCN(C)C)nc23)c1` here?
Answer: The IC50 was 3400 nM.

Question: What about the MIC [2] of the same molecule?
Answer: The MIC was over 10 µM.

Question: What about the IC50 [3] of the same molecule?
Answer: Its IC50 is 2500 nM.

Question: Which results are given for `CN(C)CCNc1nc2c3cc(O)ccc3ccc2c2ccccc12`?
Answer: IC50 (L1210): 500 nM; Ratio [4]: 102; Ratio [5]: 83; Ratio [6]: 92; MIC [2]: 10 µM (≈ 3.31 µg/mL); IC50 [3]: 3000 nM

Question: For `CN(C)CCCNc1nc2c3cc(O)ccc3ccc2c2ccccc12`, which IC50 (L1210) is on record?
Answer: The IC50 was 3400 nM.

Question: And the Ratio [4]?
Answer: Its Ratio is 73.

Question: And the Ratio [5]?
Answer: The Ratio was 90.

Question: And the Ratio [6]?
Answer: Its Ratio is 91.

Question: What about the MIC [2] of the same molecule?
Answer: Its MIC is over 10 µM.

Question: What about the IC50 [3] of the same molecule?
Answer: The IC50 was 2500 nM.

Question: What does the source list for `COc1ccc2c(ccc3c4ccc(OC)cc4c(NCCCN(C)C)nc23)c1`?
Answer: IC50 (L1210): 2500 nM; MIC [2]: > 10 µM; IC50 [3]: 3000 nM

Question: For `COc1cc2ccc3c4cc(OC)c(OC)cc4c(NCCN(C)C)nc3c2cc1OC`, which IC50 (L1210) is on record?
Answer: Its IC50 is over 5000 nM.

Question: What about the MIC [2] of the same molecule?
Answer: Its MIC is over 10 µM.

Question: What about the IC50 [3] of the same molecule?
Answer: Its IC50 is 3000 nM.

Question: Which IC50 (L1210) does the source give for `CN(C)CCNc1nc2c3ccc(O)cc3ccc2c2ccc(O)cc12` here?
Answer: The IC50 was 500 nM.

Question: And the Ratio [4]?
Answer: Its Ratio is 111.

Question: What about the Ratio [5] of the same molecule?
Answer: Its Ratio is 111.

Question: And the Ratio [6]?
Answer: The Ratio was 119.

Question: And the MIC [2]?
Answer: The MIC was 3 µM (≈ 1.04 µg/mL).

Question: And the IC50 [3]?
Answer: Its IC50 is 1000 nM.

Question: What does the source list for `COc1ccc2c(ccc3c4ccccc4c(NCCN(C)C)nc23)c1`?
Answer: IC50 (L1210): 3000 nM; MIC [2]: 10 µM (≈ 3.45 µg/mL); IC50 [3]: 3000 nM

Question: With `CN(C)CCNc1nc2c3ccccc3ccc2c2ccccc12` as the molecule, how does the IC50 (L1210) read?
Answer: The IC50 was over 90000 nM.

Question: For `COc1cc2c(ccc3c4cc(OC)c(OC)cc4c[n+](C)c23)cc1O.[Cl-]` [FAGARONINE], which IC50 (L1210) is on record?
Answer: Its IC50 is 2000 nM.

Question: And the Ratio [7]?
Answer: Its Ratio is 265.

Question: And the IC90 (P388 [8])?
Answer: Its IC90 is over 10000 nM.

Question: What about the IC90 (P388 [9]) of the same molecule?
Answer: Its IC90 is 6000 nM.

Question: And the IC50 (P388 [10])?
Answer: Its IC50 is 2000 nM.

Question: And the IC50 (P388 [11])?
Answer: Its IC50 is over 10000 nM.

Question: For `COc1cc([C@@H]2c3cc4c(cc3[C@@H](O[C@@H]3O[C@@H]5CO[C@@H](C)O[C@H]5[C@H](O)[C@H]3O)[C@H]3COC(=O)[C@H]23)OCO4)cc(OC)c1O`, which MIC [2] is on record?
Answer: The MIC was 0.1 µM (≈ 0.0589 µg/mL).

Question: For `COc1cc2c(NCCN(C)C)nc3c4cc5c(cc4ccc3c2cc1OC)OCO5`, which IC50 (L1210) is on record?
Answer: The IC50 was 300 nM.

Question: What about the Ratio [4] of the same molecule?
Answer: The Ratio was 92.

Question: And the Ratio [5]?
Answer: The Ratio was 103.

Question: What about the Ratio [6] of the same molecule?
Answer: The Ratio was 99.

Question: And the IC90 (P388 [8])?
Answer: The IC90 was 3500 nM.

Question: And the MIC [2]?
Answer: Its MIC is 1 µM (≈ 0.419 µg/mL).

Question: And the IC90 (P388 [9])?
Answer: Its IC90 is 3500 nM.

Question: And the IC50 [3]?
Answer: Its IC50 is 600 nM.

Question: What about the IC50 (P388 [10]) of the same molecule?
Answer: Its IC50 is 900 nM.

Question: What about the IC50 (P388 [11]) of the same molecule?
Answer: The IC50 was 150 nM.

Question: What does the source list for `COc1ccc2c(ccc3c4ccc(OC)cc4c(NCCN(C)C)nc23)c1`?
Answer: IC50 (L1210): 1700 nM; MIC [2]: 10 µM (≈ 3.75 µg/mL); IC50 [3]: 1500 nM

Question: Which IC50 (L1210) does the source give for `COc1ccc2ccc3c4ccccc4c(NCCCN(C)C)nc3c2c1` here?
Answer: The IC50 was 2600 nM.

Question: What does the source list for `CN(C)CCNc1nc2c3ccc(O)cc3ccc2c2ccccc12`?
Answer: IC50 (L1210): 500 nM; Ratio [4]: 118; Ratio [5]: 138; Ratio [6]: 93; MIC [2]: 1 µM (≈ 0.331 µg/mL); Ratio [12]: 101; IC50 [3]: 1000 nM
